According to ChEMBL document CHEMBL3739352, “Anticonvulsant activity, crystal structures, and preliminary safety evaluation of N-trans-cinnamoyl derivatives of selected (un)modified aminoalkanols” (Eur J Med Chem, 2016):
The source made the active and inactive calls. The rule behind the calls is not given here.

Experiments:
[1] = Hepatotoxicity against human HepG2 cells assessed as cell viability at 100 uM after 24 hrs by MTT assay relative to control
in vitro [2] = details: human, HepG2 cells
in vitro [3] = details: human, HepG2 cells; remark: listed apart in the source
[4] = Hepatotoxicity against human HepG2 cells assessed as cell viability at 25 uM after 24 hrs by MTT assay relative to control; format: toxicity, cell-based; details: read-out: Activity
Outline: (§1)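 HepG2 cells (EMEM, 10% FBS, 37 °C, 5% CO₂) were seeded at 1 × 10⁴ per well and cultured overnight. They were then exposed to increasing compound concentrations for 24 h. MTT reagent was added for 3 h and formazan crystals dissolved before reading. Data are mean ± SD of at least three independent experiments, relative to untreated control.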

in vitro [5] = details: human, HepG2 cells; remark: listed apart in the source
[6] = Hepatotoxicity against human HepG2 cells assessed as cell viability at 10 uM after 24 hrs by MTT assay relative to control; format: toxicity, cell-based; details: read-out: Activity; outline: as §1
[7] = Hepatotoxicity against human HepG2 cells assessed as cell viability at 50 uM after 24 hrs by MTT assay relative to control
in vitro [8] = details: human, HepG2 cells; remark: listed apart in the source
Rattus norvegicus [9] = assay: Anticonvulsant activity in Sprague-Dawley rat assessed as protection against maximal electroshock-induced seizures at 30 mg/kg, po after 0.5 hrs; format: functional, organism-based
Outline: (§2)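 Sprague-Dawley rats were given 30 mg/kg p.o. in 0.5% methylcellulose. Maximal electroshock was applied at 0.25, 0.5, 1.0, 2.0 and 4 h after dosing. Results are reported as number of rats protected / number tested.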

Mus musculus [10] = assay: Anticonvulsant activity in albino Carworth Farms No.1 mouse assessed as protection against maximal electroshock-induced seizures at 100 mg/kg, ip after 4 hrs; format: functional, organism-based
Outline: (§3)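 Mouse i.p. screen in Carworth Farms No.1 albino mice at 30, 100 or 300 mg/kg in 0.5% methylcellulose. Testing was at 0.5 and 4 h after injection, by maximal electroshock or by subcutaneous pentetrazol challenge. Scoring was number protected / number used.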

Rattus norvegicus [11] = assay: Neurotoxicity in Sprague-Dawley rat at 30 mg/kg, po after 4 hrs; format: toxicity, organism-based; details: in vivo
Outline: (§4)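 Sprague-Dawley rats were given 30 mg/kg orally in 0.5% methylcellulose. Neurotoxicity was checked at 0.25, 0.5, 1.0, 2.0 and 4 h after dosing. Results are given as number of rats showing neurotoxicity/number tested.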

Mus musculus [12] = assay: Neurotoxicity in albino Carworth Farms No.1 mouse at 30 mg/kg, ip after 0.5 hrs by rotarod test; format: toxicity, organism-based; details: in vivo
Outline: (§5)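 Mice (albino Carworth Farms No.1) were dosed i.p. at 30, 100 or 300 mg/kg in 0.5% methylcellulose. They were tested 0.5 and 4 h later on a 1-inch knurled rod rotating at 6 rpm. Neurotoxicity was scored if a mouse could not stay on the rod for at least 1 min in each of three trials. Results are given as animals toxic/animals tested, with deaths noted.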

Mus musculus [13] = assay: Anticonvulsant activity in albino Carworth Farms No.1 mouse assessed as protection against maximal electroshock-induced seizures at 300 mg/kg, ip after 0.5 hrs; format: functional, organism-based; outline: as §3
[14] = Lipophilicity of the compound using 65% methanol in water at 1 mg/ml by RT-TLC analysis; format: physicochemical; details: buffer
Outline: (§6)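 Reversed-phase TLC with a methanol–water mobile phase at the stated methanol content (v/v). Compounds were spotted from 1 mg/mL methanol solutions after 1 h chamber saturation and located under UV light. Rf was measured and RM = log(1/Rf − 1) calculated.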

Rattus norvegicus [15] = assay: Neurotoxicity in Sprague-Dawley rat at 30 mg/kg, po after 1 hr; format: toxicity, organism-based; details: in vivo; outline: as §4
Rattus norvegicus [16] = assay: Anticonvulsant activity in Sprague-Dawley rat assessed as protection against maximal electroshock-induced seizures at 30 mg/kg, po after 4 hrs; format: functional, organism-based; outline: as §2
Mus musculus [17] = assay: Anticonvulsant activity in albino Carworth Farms No.1 mouse assessed as protection against maximal electroshock-induced seizures at 100 mg/kg, ip after 0.5 hrs; format: functional, organism-based; outline: as §3
Rattus norvegicus [18] = assay: Neurotoxicity in Sprague-Dawley rat at 30 mg/kg, po after 0.5 hrs; format: toxicity, organism-based; details: in vivo; outline: as §4
Mus musculus [19] = assay: Anticonvulsant activity in albino Carworth Farms No.1 mouse assessed as protection against subcutaneous dosed pentetrazol-induced seizures at 100 mg/kg, ip after 4 hrs; format: functional, organism-based; outline: as §3
Rattus norvegicus [20] = assay: Neurotoxicity in Sprague-Dawley rat at 30 mg/kg, po after 2 hrs; format: toxicity, organism-based; details: in vivo; outline: as §4
Mus musculus [21] = assay: Anticonvulsant activity in albino Carworth Farms No.1 mouse assessed as protection against subcutaneous dosed pentetrazol-induced seizures at 300 mg/kg, ip after 0.5 hrs; format: functional, organism-based; outline: as §3
Mus musculus [22] = assay: Neurotoxicity in albino Carworth Farms No.1 mouse at 30 mg/kg, ip after 4 hrs by rotarod test; format: toxicity, organism-based; details: in vivo; outline: as §5
Mus musculus [23] = assay: Neurotoxicity in albino Carworth Farms No.1 mouse at 100 mg/kg, ip after 0.5 hrs by rotarod test; format: toxicity, organism-based; details: in vivo; outline: as §5
Rattus norvegicus [24] = assay: Neurotoxicity in Sprague-Dawley rat at 30 mg/kg, po after 0.25 hrs; format: toxicity, organism-based; details: in vivo; outline: as §4
Mus musculus [25] = assay: Anticonvulsant activity in albino Carworth Farms No.1 mouse assessed as protection against subcutaneous dosed pentetrazol-induced seizures at 300 mg/kg, ip after 4 hrs; format: functional, organism-based; outline: as §3
Mus musculus [26] = assay: Neurotoxicity in albino Carworth Farms No.1 mouse at 300 mg/kg, ip after 4 hrs by rotarod test; format: toxicity, organism-based; details: in vivo; outline: as §5
Rattus norvegicus [27] = assay: Anticonvulsant activity in Sprague-Dawley rat assessed as protection against maximal electroshock-induced seizures at 30 mg/kg, po after 0.25 hrs; format: functional, organism-based; outline: as §2
Rattus norvegicus [28] = assay: Anticonvulsant activity in Sprague-Dawley rat assessed as protection against maximal electroshock-induced seizures at 30 mg/kg, po after 2 hrs; format: functional, organism-based; outline: as §2
[29] = Lipophilicity of the compound using 75% methanol in water at 1 mg/ml by RT-TLC analysis; format: physicochemical; details: buffer; outline: as §6
Mus musculus [30] = assay: Anticonvulsant activity in albino Carworth Farms No.1 mouse assessed as protection against subcutaneous dosed pentetrazol-induced seizures at 30 mg/kg, ip after 0.5 hrs; format: functional, organism-based; outline: as §3
Mus musculus [31] = assay: Anticonvulsant activity in albino Carworth Farms No.1 mouse assessed as protection against maximal electroshock-induced seizures at 30 mg/kg, ip after 4 hrs; format: functional, organism-based; outline: as §3
Mus musculus [32] = assay: Anticonvulsant activity in albino Carworth Farms No.1 mouse assessed as protection against subcutaneous dosed pentetrazol-induced seizures at 100 mg/kg, ip after 0.5 hrs; format: functional, organism-based; outline: as §3
Rattus norvegicus [33] = assay: Anticonvulsant activity in Sprague-Dawley rat assessed as protection against maximal electroshock-induced seizures at 30 mg/kg, po after 1 hr; format: functional, organism-based; outline: as §2
Mus musculus [34] = assay: Anticonvulsant activity in albino Carworth Farms No.1 mouse assessed as protection against subcutaneous dosed pentetrazol-induced seizures at 30 mg/kg, ip after 4 hrs; format: functional, organism-based; outline: as §3
[35] = Lipophilicity of the compound using 90% methanol in water at 1 mg/ml by RT-TLC analysis; format: physicochemical; details: buffer; outline: as §6
Mus musculus [36] = assay: Neurotoxicity in albino Carworth Farms No.1 mouse at 100 mg/kg, ip after 4 hrs by rotarod test; format: toxicity, organism-based; details: in vivo; outline: as §5
Mus musculus [37] = assay: Anticonvulsant activity in albino Carworth Farms No.1 mouse assessed as protection against maximal electroshock-induced seizures at 30 mg/kg, ip after 0.5 hrs; format: functional, organism-based; outline: as §3
[38] = Lipophilicity of the compound at 1 mg/ml by RT-TLC analysis relative to 0% methanol; format: physicochemical; details: methanol/water
Outline: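 Reversed-phase TLC used methanol–water mobile phases of 95–65% methanol. Compounds were applied from 1 mg/mL methanol solutions after 1 h chamber saturation, with UV detection. RM = log(1/Rf − 1) was calculated at each methanol level and extrapolated linearly (RM = RM0 + bC) to 0% methanol to give RM0.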

Mus musculus [39] = assay: Anticonvulsant activity in albino Carworth Farms No.1 mouse assessed as protection against maximal electroshock-induced seizures at 300 mg/kg, ip after 4 hrs; format: functional, organism-based; outline: as §3
Mus musculus [40] = assay: Neurotoxicity in albino Carworth Farms No.1 mouse at 300 mg/kg, ip after 0.5 hrs by rotarod test; format: toxicity, organism-based; details: in vivo; outline: as §5
[41] = Lipophilicity of the compound using 95% methanol in water at 1 mg/ml by RT-TLC analysis; format: physicochemical; details: buffer; outline: as §6
[42] = Lipophilicity of the compound using 85% methanol in water at 1 mg/ml by RT-TLC analysis; format: physicochemical; details: buffer; outline: as §6
Rattus norvegicus [43] = assay: Anticonvulsant activity in po dosed Sprague-Dawley rat assessed as protection against subcutaneous dosed pentetrazol-induced seizures after 0.5 hrs; format: functional
Outline: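 Sprague-Dawley rats received graded oral doses suspended or dissolved in 0.5% methylcellulose. Challenge was maximal electroshock or subcutaneous pentetrazol at the stated time after dosing.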

Mus musculus [44] = assay: Anticonvulsant activity in ip dosed albino Carworth Farms No.1 mouse assessed as protection against subcutaneous dosed pentetrazol-induced seizures after 0.25 hrs; format: functional; details: Carworth Farms No.1, 0.25 h
Outline: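 Quantitative i.p. evaluation in Carworth Farms No.1 albino mice, with graded doses in 0.5% methylcellulose. MES, scPTZ or 6-Hz (32 mA) seizure tests were run at 0.25 h.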

SMILES: COc1cccc2c1C(=O)c1c(O)c3c(c(O)c1C2=O)C[C@@](O)(C(=O)CO)C[C@@H]3O[C@H]1C[C@H](N)[C@H](O)[C@H](C)O1 [DOXORUBICIN]
- viability at 24 h, 100 µM [1]: 44.9%
- viability at 24 h, 100 µM (in vitro [2]): 48%
- viability at 24 h, 50 µM (in vitro [3]): 75%
- viability at 24 h, 25 µM [4]: 65.3%
- viability at 24 h, 10 µM (in vitro [5]): 91%
- viability at 24 h, 10 µM [6]: 77.4%
- viability at 24 h, 50 µM [7]: 51.6%
- viability at 24 h, 25 µM (in vitro [8]): 83%

SMILES: CC(=O)OC(C)CNC(=O)/C=C/c1ccccc1 (racemic)
- Activity (Rattus norvegicus [9]): inactive
- Activity (Mus musculus [10]): inactive
- Activity (Rattus norvegicus [11]): Non-toxic
- Activity (Mus musculus [12]): Non-toxic
- Activity (Mus musculus [13]): Active
- Rm [14]: 0.25
- Activity (Rattus norvegicus [15]): Non-toxic
- Activity (Rattus norvegicus [16]): inactive
- Activity (Mus musculus [17]): inactive
- Activity (Rattus norvegicus [18]): Non-toxic
- Activity (Mus musculus [19]): inactive
- Activity (Rattus norvegicus [20]): Non-toxic
- Activity (Mus musculus [21]): Active
- Activity (Mus musculus [22]): Non-toxic
- Activity (Mus musculus [23]): Non-toxic
- Activity (Rattus norvegicus [24]): Non-toxic
- Activity (Mus musculus [25]): inactive
- Activity (Mus musculus [26]): Non-toxic
- Activity (Rattus norvegicus [27]): inactive
- Activity (Rattus norvegicus [28]): inactive
- Rm [29]: -0.1
- Activity (Mus musculus [30]): inactive
- Activity (Mus musculus [31]): inactive
- Activity (Mus musculus [32]): inactive
- Activity (Rattus norvegicus [33]): inactive
- Activity (Mus musculus [34]): inactive
- Rm [35]: -0.48
- Activity (Mus musculus [36]): Non-toxic
- Activity (Mus musculus [37]): inactive
- Rm [38]: 2.003
- Activity (Mus musculus [39]): Active
- Activity (Mus musculus [40]): Non-toxic
- Rm [41]: -0.58
- Rm [42]: -0.19

SMILES: CC(=O)OCC(C)NC(=O)/C=C/c1ccccc1 (racemic)
- Activity (Rattus norvegicus [9]): inactive
- Activity (Mus musculus [10]): inactive
- Activity (Rattus norvegicus [11]): Non-toxic
- Activity (Mus musculus [12]): Non-toxic
- Activity (Mus musculus [13]): Active
- Rm [14]: 0.19
- Activity (Rattus norvegicus [15]): Non-toxic
- Activity (Rattus norvegicus [16]): inactive
- Activity (Mus musculus [17]): Active
- Activity (Rattus norvegicus [18]): Non-toxic
- Activity (Mus musculus [19]): inactive
- Activity (Rattus norvegicus [20]): Non-toxic
- Activity (Mus musculus [21]): inactive
- Activity (Mus musculus [22]): Non-toxic
- Activity (Mus musculus [23]): Non-toxic
- Activity (Rattus norvegicus [24]): Non-toxic
- Activity (Mus musculus [25]): inactive
- Activity (Mus musculus [26]): Non-toxic
- Activity (Rattus norvegicus [27]): inactive
- Activity (Rattus norvegicus [28]): inactive
- Rm [29]: -0.07
- Activity (Mus musculus [30]): inactive
- Activity (Mus musculus [31]): inactive
- Activity (Mus musculus [32]): inactive
- Activity (Rattus norvegicus [33]): inactive
- Activity (Mus musculus [34]): inactive
- Rm [35]: -0.48
- Activity (Mus musculus [36]): Non-toxic
- Activity (Mus musculus [37]): inactive
- Rm [38]: 1.88
- Activity (Mus musculus [39]): inactive
- Activity (Mus musculus [40]): Non-toxic
- Rm [41]: -0.58
- Rm [42]: -0.21

SMILES: NC(=O)N1c2ccccc2C=Cc2ccccc21 [CARBAMAZEPINE]
- ED50 (Rattus norvegicus [43]): > 250 mg/kg
- ED50 (Mus musculus [44]): > 50 mg/kg
